Measured values taken from ChEMBL document CHEMBL1821702, “8,8-Dimethyldihydroberberine with improved bioavailability and oral efficacy on obese and diabetic mouse models” (Bioorg Med Chem, 2010).

Assays:
Rattus norvegicus [1] = organism: Rattus norvegicus; assay: Induction of AMPK phosphorylation in 2 hrs serum starved rat differentiated L6 myotubes after 1 hr
How it was run: (§1)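 Fully differentiated L6 myotubes were serum-starved 2 h, then treated 1 h across a dose series. Phospho-AMPK (Thr172) and phospho-ACC (Ser79) were detected by Western blot. Three independent experiments.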

Rattus norvegicus [2] = organism: Rattus norvegicus; assay: Induction of AMPK-dependent ACC phosphorylation in 2 hrs serum starved rat differentiated L6 myotubes after 1 hr; how it was run: as §1
L6 [3] = assay: Cytotoxicity against rat L6 cells upto 10 uM after 24 hrs by MTT assay; type: cell-based; conditions: l6, 24 h
How it was run: (§2)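 Differentiated L6 myoblasts were exposed to a concentration range of compounds for 24 h at 37 °C. MTT (5 mg/mL) was added for 3 h, formazan was dissolved in DMSO, and absorbance was read at 550 nm against 690 nm reference. Mean of three independent experiments ± SE.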

L6 [4] = assay: Cytotoxicity against rat L6 cells upto 40 uM after 24 hrs by MTT assay; type: cell-based; conditions: l6, 24 h; how it was run: as §2
L6 [5] = assay: Increase in glucose uptake in rat differentiated L6 myotubes after 1 hr relative to untreated control; type: functional
How it was run: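 Fully differentiated L6 myotubes were serum-starved 2 h, then treated with compound for 15 min to 2 h (dose series at 1 h). Glucose uptake was measured relative to DMSO control. Mean of three independent experiments ± SE.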

SMILES | Activity (Rattus norvegicus [1]) | Activity (Rattus norvegicus [2]) | Activity (L6 [3]) | Activity (L6 [4]) | Activity (L6 [5]) [%]
CCC1(CC)c2c(ccc(OC)c2OC)CC2=[N+]1CCc1cc3c(cc12)OCO3.[Cl-] [8,8-Diethyldihydroberberine] | Dose-dependent effect | Dose-dependent effect | Toxic | – | –
CCCC1(CCC)c2c(ccc(OC)c2OC)CC2=[N+]1CCc1cc3c(cc12)OCO3.[Cl-] [8,8-Dipropyldihydroberberine] | – | – | – | Non-toxic | 62
